Source: ChEMBL document CHEMBL4350958, “Rational Design of Short Peptide Variants by Using Kunitzin-RE, an Amphibian-Derived Bioactivity Peptide, for Acquired Potent Broad-Spectrum Antimicrobial and Improved Therapeutic Potential of Commensalism Coinfection of Pathogens” (J Med Chem, 2019)

What was measured:
[1] = Cytotoxicity against mouse RAW264.7 cells assessed as cell viability at 2 to 64 uM measured after 18 to 24 hrs by MTT assay relative to control; assay type: cell-based; settings: RAW264.7 cells, read-out: Activity
Procedure, shortened: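 MTT assay: RAW264.7 cells seeded at 1.0–2.0×10^4 per well and exposed to peptide (2–64 µM) for 18–24 h at 37 °C in 5% CO2. MTT (0.5 mg/mL) added for 4 h, formazan dissolved in DMSO, read at 570 nm. At least three independent experiments with triplicate wells.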

Escherichia coli [2] = assay: Antibacterial activity against Escherichia coli UB1005 measured after 24 hrs; assay type: functional; settings: UB1005, 24 h
Procedure, shortened: (§1)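 Broth microdilution adapted from NCCLS. Mid-log bacteria were diluted in MHB to a final (0.5–1) × 10^5 CFU mL−1. Peptides were serially diluted in 0.2% BSA and mixed with an equal volume of cells. After 24 h at 37 °C, MIC was read at A492 as the lowest concentration inhibiting 95% of growth. At least three independent experiments, each with three technical replicates.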

[3] = Antibacterial activity against Salmonella pullorum ATCC 7913 measured after 24 hrs; assay type: functional, Salmonella enterica subsp. enterica serovar Pullorum; settings: Salmonella enterica, ATCC 7913, 24 h; procedure, shortened: as §1
Escherichia coli [4] = assay: Antibacterial activity against Escherichia coli K88 measured after 24 hrs; assay type: functional; settings: K88, 24 h; procedure, shortened: as §1
Escherichia coli [5] = assay: Antibacterial activity against Escherichia coli K99 measured after 24 hrs; assay type: functional; settings: K99, 24 h; procedure, shortened: as §1
Escherichia coli [6] = assay: Antibacterial activity against Escherichia coli 078 measured after 24 hrs; assay type: functional; settings: Escherichia coli, 078, 24 h; procedure, shortened: as §1
Staphylococcus aureus [7] = assay: Antibacterial activity against Staphylococcus aureus ATCC 25923 measured after 24 hrs; assay type: functional; settings: ATCC 25923, 24 h
Procedure, shortened: (§2)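 Broth microdilution modified from NCCLS. Mid-log bacteria at (0.5–1) × 10^5 CFU mL−1 in MHB, mixed with peptides serially diluted in 0.2% BSA. Incubated 24 h at 37 °C, read at A492. MIC taken as lowest concentration giving 95% growth inhibition. At least three independent experiments, each with three technical replicates.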

Staphylococcus aureus [8] = assay: Antibacterial activity against Staphylococcus aureus ATCC 29213 measured after 24 hrs; assay type: functional; settings: ATCC 29213, 24 h; procedure, shortened: as §2
Pseudomonas aeruginosa = assay: Bactericidal activity against Pseudomonas aeruginosa ATCC 27853 incubated for 24 hrs followed by replating on agar plate and measured after overnight incubation; assay type: functional; settings: ATCC 27853, 24 h, read-out: MBC>99.9
Procedure, shortened: (§3)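 Mid-log bacteria diluted in MHB to (0.5–1) × 10^5 CFU/mL and mixed 1:1 with peptide serially diluted in 0.2% BSA. After 24 h at 37 °C, 50 μL of each mixture was plated on agar and incubated overnight. MBC taken as the lowest concentration killing >99.9% of cells. At least three independent experiments, each with three technical replicates.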

Escherichia coli [9] = assay: Bactericidal activity against Escherichia coli K88 incubated for 24 hrs followed by replating on agar plate and measured after overnight incubation; assay type: functional; settings: K88, 24 h, read-out: MBC>99.9; procedure, shortened: as §3
[10] = test system: Staphylococcus epidermidis; assay: Bactericidal activity against Staphylococcus epidermidis ATCC 12228 incubated for 24 hrs followed by replating on agar plate and measured after overnight incubation; assay type: functional; settings: ATCC 12228, 24 h, read-out: MBC>99.9; procedure, shortened: as §3
Escherichia coli [11] = assay: Antibacterial activity against Escherichia coli ATCC 25922 measured after 18 to 24 hrs in presence of KCl; assay type: functional
Escherichia coli [12] = assay: Antibacterial activity against Escherichia coli ATCC 25922 measured after 18 to 24 hrs in presence of CaCl2; assay type: functional
Escherichia coli [13] = assay: Antibacterial activity against Escherichia coli ATCC 25922 measured after 18 to 24 hrs in presence of MgCl2; assay type: functional
Staphylococcus aureus [14] = assay: Antibacterial activity against Staphylococcus aureus ATCC 29213 measured after 18 to 24 hrs in presence of NaCl; assay type: functional
Staphylococcus aureus [15] = assay: Antibacterial activity against Staphylococcus aureus ATCC 29213 measured after 18 to 24 hrs in presence of CaCl2; assay type: functional
Staphylococcus aureus [16] = assay: Antibacterial activity against Staphylococcus aureus ATCC 29213 measured after 18 to 24 hrs in presence of MgCl2; assay type: functional
Staphylococcus aureus [17] = assay: Antibacterial activity against Staphylococcus aureus ATCC 29213 measured after 18 to 24 hrs in presence of FeCl3; assay type: functional
Candida albicans [18] = assay: Antifungal activity against Candida albicans cgmcc2.2086 measured after 48 hrs in presence of NaCl by broth microdilution method; assay type: functional; settings: cgmcc2.2086, 48 h
Candida albicans [19] = assay: Antifungal activity against Candida albicans cgmcc2.2086 measured after 48 hrs in presence of CaCl by broth microdilution method; assay type: functional; settings: cgmcc2.2086, 48 h
Candida albicans [20] = assay: Antifungal activity against Candida albicans cgmcc2.2086 measured after 48 hrs in presence of ZnCl by broth microdilution method; assay type: functional; settings: cgmcc2.2086, 48 h
Candida albicans [21] = assay: Antifungal activity against Candida albicans cgmcc2.2086 measured after 48 hrs in presence of NH4Cl by broth microdilution method; assay type: functional; settings: cgmcc2.2086, 48 h
[22] = Therapeutic index, ratio of MHC10 for hemolytic activity in human RBC to MIC95 against Escherichia coli ATCC 25922; assay type: toxicity; settings: human red blood cells (erythrocytes), pooled result: one value given for 9 cell lines, strains, targets or settings, read-out: TI
Procedure, shortened: (§4)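 Therapeutic index = MHC divided by MIC. MHC is the lowest concentration giving >10% lysis of human RBC (1 h, 37 °C, 1-128 µM, A576). MIC is 95% growth inhibition by broth microdilution: bacteria in MHB 24 h at 37 °C; Candida in MOPS-buffered RPMI 1640 at (0.5–1) × 10^3 CFU mL−1, 48 h at 28 °C.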

[23] = Therapeutic index, ratio of MHC10 for hemolytic activity in human RBC to MIC95 against methicillin-resistant Staphylococcus aureus ATCC 43300; assay type: toxicity; settings: human red blood cells (erythrocytes), read-out: TI; procedure, shortened: as §4
[24] = Therapeutic index, ratio of MHC10 for hemolytic activity in human RBC to MIC95 against Staphylococcus aureus ATCC 29213; assay type: toxicity; settings: human red blood cells (erythrocytes), read-out: TI; procedure, shortened: as §4
[25] = Therapeutic index, ratio of MHC10 for hemolytic activity in human RBC to MIC95 against Candida tropicalis cgmcc2.1975; assay type: toxicity; settings: human red blood cells (erythrocytes), read-out: TI; procedure, shortened: as §4
[26] = Conformational stability in pH 7.4 sodium phosphate buffer assessed as absorption spectra at minimum dichroic band at 35 uM by CD spectra analysis; assay type: physicochemical; settings: pH 7.4, 35 µM
Procedure, shortened: (§5)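 CD spectra from 190 to 250 nm of peptide at 35 μM in 10 mM PBS, 30 mM SDS micelles or 50% TFE, recorded in a 1.0-mm quartz cell. Ellipticity was converted to mean residue ellipticity. Three independent scans, each averaged over more than 3 runs.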

[27] = Conformational stability in 50% trifluoro-ethyl alcohol assessed as alpha-helical structural propensity by measuring absorption spectra at minimum dichroic band at 35 uM by CD spectra analysis; assay type: physicochemical; procedure, shortened: as §5

Substance | viability at up to 64 µM [1] [%] | MIC95 (Escherichia coli [2]) [µM] | MIC95 [3] [µM] | MIC95 (Escherichia coli [4]) [µM] | MIC95 (Escherichia coli [5]) [µM] | MIC95 (Escherichia coli [6]) [µM] | MIC95 (Staphylococcus aureus [7]) [µM] | MIC95 (Staphylococcus aureus [8]) [µM] | MBC (Pseudomonas aeruginosa) [µM] | MBC (Escherichia coli [9]) [µM] | MBC [10] [µM] | MIC95 (Escherichia coli [11]) [µM] | MIC95 (Escherichia coli [12]) [µM] | MIC95 (Escherichia coli [13]) [µM] | MIC95 (Staphylococcus aureus [14]) [µM] | MIC95 (Staphylococcus aureus [15]) [µM] | MIC95 (Staphylococcus aureus [16]) [µM] | MIC95 (Staphylococcus aureus [17]) [µM] | MIC95 (Candida albicans [18]) [µM] | MIC95 (Candida albicans [19]) [µM] | other results
H-AARIILRLRFR-NH2 | 90 to 100 | 4 | 4 | 4 | 2 | 4 | 2 | 2 | 32 | 8 | 4 | 8 | 32 | 16 | 16 | 4 | 2 | 4 | 32 | 32 | MIC95 (Candida albicans [20]): 8 µM; MIC95 (Candida albicans [21]): 8 µM; selectivity ratio [22]: 64; selectivity ratio [23]: 128; selectivity ratio [24]: 128; selectivity ratio [25]: 50.8; Wavelength of minimum CD band [26]: 200 nm; Activity [27]: 208 to 222 nm
H-AARIILRGRFR-NH2 | 90 to 100 | 4 | 4 | 2 | 2 | 4 | 16 | 8 | 32 | 4 | 16 | 8 | 64 | 16 | > 128 | 64 | 16 | 8 | > 128 | > 128 | MIC95 (Candida albicans [20]): > 128 µM; MIC95 (Candida albicans [21]): > 128 µM; selectivity ratio [22]: 54.3; selectivity ratio [23]: 26.9; selectivity ratio [24]: 26.9; selectivity ratio [25]: 5.04; Wavelength of minimum CD band [26]: 200 nm; Activity [27]: 208 to 222 nm
H-AARIILRWFRR-NH2 | 90 to 100 | 2 | 4 | 2 | 2 | 2 | 8 | 4 | 16 | 4 | 4 | 2 | 4 | 2 | 32 | 8 | 4 | 4 | 16 | 32 | MIC95 (Candida albicans [20]): 8 µM; MIC95 (Candida albicans [21]): 8 µM; selectivity ratio [22]: 87.1; selectivity ratio [23]: 53.8; selectivity ratio [24]: 53.8; selectivity ratio [25]: 50.8; Wavelength of minimum CD band [26]: 200 nm; Activity [27]: 208 to 222 nm
H-AARIILRWRFR-NH2 | 90 to 100 | 4 | 2 | 2 | 2 | 2 | 2 | 1 | 4 | 4 | 4 | 2 | 4 | 4 | 4 | 2 | 2 | 1 | 16 | 32 | MIC95 (Candida albicans [20]): 8 µM; MIC95 (Candida albicans [21]): 8 µM; selectivity ratio [22]: 94.1; selectivity ratio [23]: 215; selectivity ratio [24]: 215; selectivity ratio [25]: 50.8; Wavelength of minimum CD band [26]: 200 nm; Activity [27]: 208 to 222 nm
H-AARIILRIRFR-NH2 | 90 to 100 | 4 | 2 | 2 | 4 | 2 | 2 | 2 | 32 | 4 | 4 | 2 | 32 | 16 | 8 | 16 | 2 | 2 | 32 | 64 | MIC95 (Candida albicans [20]): 8 µM; MIC95 (Candida albicans [21]): 8 µM; selectivity ratio [22]: 37.3; selectivity ratio [23]: 64; selectivity ratio [24]: 64; selectivity ratio [25]: 25.4; Wavelength of minimum CD band [26]: 200 nm; Activity [27]: 208 to 222 nm
H-AARIILRARFR-NH2 | 90 to 100 | 2 | 4 | 2 | 2 | 4 | 4 | 4 | 32 | 4 | 4 | 8 | 32 | 16 | > 128 | 16 | 8 | 4 | 64 | 64 | MIC95 (Candida albicans [20]): 16 µM; MIC95 (Candida albicans [21]): 16 µM; selectivity ratio [22]: 69.1; selectivity ratio [23]: 90.5; selectivity ratio [24]: 90.5; selectivity ratio [25]: 25.4; Wavelength of minimum CD band [26]: 200 nm; Activity [27]: 208 to 222 nm
H-AARRILRWIFR-NH2 | 90 to 100 | 4 | 4 | 4 | 4 | 4 | 8 | 4 | 16 | 8 | 8 | 8 | 16 | 8 | 64 | 8 | 8 | 4 | 32 | 128 | MIC95 (Candida albicans [20]): 8 µM; MIC95 (Candida albicans [21]): 8 µM; selectivity ratio [22]: 59.3; selectivity ratio [23]: 45.2; selectivity ratio [24]: 45.2; selectivity ratio [25]: 40.3; Wavelength of minimum CD band [26]: 200 nm; Activity [27]: 208 to 222 nm
